Source: PubChem BioAssay (several laboratories)
Shown are actives, neighbours in structure and some others; about 3.7% of the full set was active somewhere.
Exocytosis inh: lytic granule exocytosis inhibition; TALL-104 LAMP-1 surface exposure, flow cytometry; cells stimulated with thapsigargin and PMA; inhibition, % at 10 µM; 360,000 tested, 0.66% active; AID 651702;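 active means inhibition above about 55%, limit read from the data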
Myeloid diff 2: promotes myeloid progenitor differentiation; 360,000 tested, 1% active; calls only at 10 µM; ER-HoxA9 myeloid progenitors, lysozyme-GFP differentiation, flow cytometry;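 active means normalized GFP-positive differentiation at or above the plate's own cutoff, the solvent-only control mean plus 3 SD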;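 further: cells exposed to compound for four days before flow analysis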
EBI2 antag: antagonists of human EBI2 receptor. P32249. EBI2 beta-arrestin recruitment, luminescence, 7a,25-OHC stimulated. inhibition, % at 5 µM. 360,000 tested, 0.81% active; in the data active means inhibition above about 38%;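 further: enzyme fragment complementation signal reports receptor beta-arrestin coupling in cells; 0% = agonist plus DMSO wells and 100% = wells without agonist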
MC4R barr agon: activates human MC4R beta-arrestin recruitment; 360,000 tested, 0.98% active; U2OS MC4R beta-arrestin complementation, luminescence; percent of melanotan II response, DMSO zero; activation, % at 8.9 µM; AID 540308; P32245;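 active means activation above a per-plate cutoff, the mean activation of sample wells on that plate plus 3 SD, cut at about 8% in these data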
Target sequence (P32245 whole entry, looked up): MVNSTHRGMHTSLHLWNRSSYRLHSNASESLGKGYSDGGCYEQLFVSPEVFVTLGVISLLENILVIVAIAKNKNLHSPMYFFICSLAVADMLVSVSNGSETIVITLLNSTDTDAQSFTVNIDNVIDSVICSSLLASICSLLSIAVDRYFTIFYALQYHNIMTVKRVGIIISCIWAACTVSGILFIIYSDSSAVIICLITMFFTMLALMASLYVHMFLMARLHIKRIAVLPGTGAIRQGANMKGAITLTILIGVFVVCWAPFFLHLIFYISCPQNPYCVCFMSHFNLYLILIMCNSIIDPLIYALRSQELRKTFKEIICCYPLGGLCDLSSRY
MC4R antagonist: antagonists of human melanocortin 4 receptor (MC4R); P32245; MC4R-expressing cells, MTII-stimulated cAMP, LANCE TR-FRET; inhibition, % at 6.5 µM; 360,000 tested, 0.48% active; AID 540295;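 active means inhibition above its plate's cutoff, the mean of tested wells on that plate plus 3 SD, cut at about 29% in these data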;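 further: 0% = Melanotan II alone and 100% = Melanotan II plus saturating MCL0020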
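System: U2OS-MC4R stable cell line; Technique: Eu-cAMP/anti-cAMP TR-FRET, emission 671 nm; Repeats: single well per compound; Also added: Melanotan II; Dosing: one concentration, 6.5 µM nominal; Schedule: 30-min compound, 1-h challenge, 1-h detection, room temperature.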
Myeloid diff CP1: promotes myeloid progenitor differentiation. shares compounds with Myeloid diff 2. 2,300 tested, 2% active. AID 651706. ER-HoxA9 myeloid progenitors, GFP/Mac1 double-positive flow. calls only;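 active means share of green or green-and-red cells above 9 and 9% in run 1 or 4 and 3% in run 2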
GFP autofluor: compound fluorescence in myeloid differentiation counter-screen; shares compounds with Myeloid diff 2; ER-HoxA9 myeloid progenitors, no estrogen, GFP autofluorescence flow cytometry; vehicle wells 0%, positive control 100%; fluorescence response, % (no concentration beside the values); 2,300 tested, 7.4% active; AID 651707;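 active means over 5% cells positive for green fluorescent reporter, or over 2% positive for both it and APC stain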;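 further: range taken on the double positive population between DMSO and positive control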
* hit, by the source's call.

Screening CC(=O)c1cccc(NC(=S)NC(=O)c2ccc(C)cc2Cl)c1 returned Exocytosis inh -2, Myeloid diff 2 inactive, EBI2 antag 8, MC4R barr agon -2 and MC4R antagonist 0.
CNC(=O)CSc1nnc(NC(=O)C2CC(=O)N(c3ccccc3OC)C2)s1 (centres undefined) was read as Exocytosis inh 2, Myeloid diff 2 inactive, EBI2 antag 13, MC4R barr agon -1 and MC4R antagonist 7.
Screening CS(=O)(=O)Nc1ccc(C(=O)Nc2ccccc2-c2ccccc2)cc1 returned Exocytosis inh -14, Myeloid diff 2 inactive, EBI2 antag -12, MC4R barr agon -1 and MC4R antagonist 16.
For CC(C)CNC(=O)c1ccccc1-c1ccccc1C(=O)O the results were Exocytosis inh 4, Myeloid diff 2 inactive, EBI2 antag -4, MC4R barr agon -1, MC4R antagonist -4, Myeloid diff CP1 inactive and GFP autofluor 1.
`N#CC1C(=O)NC(=O)CC12CCCCC2` (centres undefined) gave Exocytosis inh -12, Myeloid diff 2 inactive, EBI2 antag -1, MC4R barr agon -1, MC4R antagonist 1, Myeloid diff CP1 inactive and GFP autofluor 0.
Screening COc1cccc(CNC(=O)CN(C)S(=O)(=O)c2cnc[nH]2)c1 returned Exocytosis inh -1, Myeloid diff 2 active, EBI2 antag -5, MC4R barr agon 2, MC4R antagonist 13, Myeloid diff CP1 inactive and GFP autofluor 1.
For COc1cccc(NC(=O)C2CC2(c2cccc(OC)c2)c2cccc(OC)c2)c1 (centres undefined) the results were Exocytosis inh -2, Myeloid diff 2 inactive, EBI2 antag 28, MC4R barr agon -1 and MC4R antagonist 11.
Screening CC(=O)Oc1cc(C)cc2oc(=O)cc(-c3ccccc3)c12 returned Exocytosis inh -4, Myeloid diff 2 inactive, EBI2 antag 10, MC4R barr agon -1, MC4R antagonist 10, Myeloid diff CP1 inactive and GFP autofluor 0.
Screening O=C(CN(C(=O)CCC(=O)Nc1nccs1)C1CCCC1)NCc1ccc2c(c1)OCO2 returned Exocytosis inh -2, Myeloid diff 2 inactive, EBI2 antag -13, MC4R barr agon -1 and MC4R antagonist 7.
For Cc1ccc(NC(=O)CN2CCCCCC2)cc1[N+](=O)[O-] the results were Exocytosis inh -2, Myeloid diff 2 inactive, EBI2 antag 4, MC4R barr agon 0 and MC4R antagonist 1.
CC(C)CN(C(=O)c1cccc(S(=O)(=O)N2CCN(c3ccc(F)cc3)CC2)c1)C1CCS(=O)(=O)C1 (centres undefined) was read as Exocytosis inh -2, Myeloid diff 2 inactive, EBI2 antag 9, MC4R barr agon -3 and MC4R antagonist 4.
`N#CC(C#N)=C1C=CC=CN1/C(=C\c1ccccc1)C(=O)c1cccs1` gave Exocytosis inh 6, Myeloid diff 2 inactive, EBI2 antag -10, MC4R barr agon 1 and MC4R antagonist 18.
Screening NC(=O)C1(N2CCCCC2)CCN(C(=S)Nc2cc(F)cc(F)c2)CC1 returned Exocytosis inh 1, Myeloid diff 2 inactive, EBI2 antag -4, MC4R barr agon -1 and MC4R antagonist -2.
`CCc1nc2ccccc2c(C(=O)NCc2ccccc2)c1C` gave Exocytosis inh -2, Myeloid diff 2 inactive, EBI2 antag 3, MC4R barr agon -1, MC4R antagonist 0, Myeloid diff CP1 inactive and GFP autofluor 0.
CNC(=O)C[C@H]1C(=O)N(C2CCCCC2)C[C@@H]1c1ccc(Br)cc1 was read as Exocytosis inh -6, Myeloid diff 2 inactive, EBI2 antag -3, MC4R barr agon 0 and MC4R antagonist 8.
For CCN1/C(=C2/SC(=S)NC2=O)Sc2ccccc21 the results were Exocytosis inh -1, Myeloid diff 2 inactive, EBI2 antag 0, MC4R barr agon 0 and MC4R antagonist 2.
For COc1ccc(-c2ccc3[nH]c4c(c3c2)CCN2C[C@@H]([C@H](C)O)[C@@H](N(C)C(=O)Nc3cc(Cl)cc(Cl)c3)C[C@@H]42)cc1 the results were Exocytosis inh 21, Myeloid diff 2 active, EBI2 antag 12, MC4R barr agon 2, MC4R antagonist 4, Myeloid diff CP1 inactive and GFP autofluor 1.
